Statin myotox sup: suppressors of simvastatin-induced myotoxicity in C2C12 myotubes; ATP luminescence, 48 h; scaled: DMSO 0, geranylgeraniol control 100; rescue of ATP level, % at 7.49 µM; 0.78% of 330,000 active;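 active = mean ATP rescue above about 67%, or every replicate alone reaching that limit, limit read from the data, passing the limit was not always enough; inconclusive = no clear call, values can overlap the other calls; inactive = mean under the limit and some replicate under it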;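 also: myotubes were challenged with 10 µM simvastatin during compound exposure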
CFTR F508del cor: CFTR F508del correction in bronchial cells. 0.36% of 350,000 active. CFBE cells, YFP halide quenching; stimulated with forskolin plus potentiator P3; % fluorescence drop versus neutral controls. activity (quench increase), % at 7.58 µM. AID 720511;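 active = mean added fluorescence quench of at least 8% versus neutral control, with both replicates also reaching 8%; inconclusive = only one of the mean or replicate conditions met; inactive = mean below 8% and not both replicates reaching 8%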;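 also: cells transiently co-express mutant CFTR-F508del with the halide-sensitive YFP; corrector assay measuring rescue of mutant channel to the surface after 24 h compound exposure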
Cneo AK release: Cryptococcus neoformans lysis via adenylate kinase release | C. neoformans lysis, adenylate kinase release luminescence, 4 h; normalised: neutral wells 0, clomiphene wells 100 | lysis activity, % at 15 µM | 0.2% of 360,000 active | AID 651654;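 active = mean lysis activity across replicates of at least 80%, whatever share of replicates individually reach that level; inactive = mean lysis activity below 80%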
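Material – Cryptococcus neoformans yeast cells · Quantity – 5 × 10^6 yeast cells/mL · Buffer or medium – YPD medium · Compound – single dose · Timing – 4 h static compound exposure, 37 °C, read 1 h post-reagent · Signal – adenylate kinase release luminescence · Read-out basis – lysis from increased AK signal · Benchmarks – Clomiphene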
PDI inh: PDI (human) enzyme inhibition; 0.052% of 350,000 active; inhibition, % at 10 µM; PDI insulin aggregation turbidity, A650, 90 min; P07237;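 active = mean inhibition across replicates of 30% or more, whatever share of single replicates reach that level; inconclusive = mean inhibition below 30% while every single replicate reaches 30%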
ERp5 block: ERp5 (human) disulfide isomerase inhibition | AID 651711 | ERp5 insulin aggregation, absorbance 650 nm, 90 min | inhibition, % at 9.99 µM | 0.05% of 350,000 active | Q15084;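 active = mean replicate inhibition above about 25%, with every replicate also reaching it, limit read from the data, passing the limit was not always enough; inconclusive = only one of those two criteria met; inactive = neither criterion met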
Target sequence (Q15084 whole entry, looked up): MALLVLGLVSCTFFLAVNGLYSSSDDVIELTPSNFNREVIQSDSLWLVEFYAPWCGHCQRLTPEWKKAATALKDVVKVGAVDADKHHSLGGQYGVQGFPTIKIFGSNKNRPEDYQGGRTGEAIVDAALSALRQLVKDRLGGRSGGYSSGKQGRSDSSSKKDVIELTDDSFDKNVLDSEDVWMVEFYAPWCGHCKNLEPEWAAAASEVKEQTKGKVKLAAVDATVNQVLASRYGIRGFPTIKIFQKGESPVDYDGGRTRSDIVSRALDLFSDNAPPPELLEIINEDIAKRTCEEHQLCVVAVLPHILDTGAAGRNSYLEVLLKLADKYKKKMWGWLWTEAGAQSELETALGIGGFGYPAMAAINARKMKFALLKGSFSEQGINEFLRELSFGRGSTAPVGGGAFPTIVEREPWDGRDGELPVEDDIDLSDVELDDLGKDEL
DENV2 CPE rescue: protects cells from dengue virus 2 cytopathic effect; DENV2-infected cells, cytopathic effect rescue, plate reader; CPE inhibition, % at 9.99 µM; 1.7% of 350,000 active; in the data active = CPE inhibition above about 20%, passing the limit was not always enough; inconclusive = no clear call, values can overlap the other calls; tested in BHK-21 cells
Of the large screens only hits and unclear results are named; the others gave an inactive call. Hits are enriched below; roughly 2.3% of the tested compounds scored in any of these assays.

COc1cccc(S(=O)(=O)N2C[C@@H](O)COC[C@H]3O[C@H](CC(=O)N4CCN(C)CC4)CC[C@@H]32)c1	Cneo AK release 85, DENV2 CPE rescue 20 (no result: PDI inh)
CCCc1n[nH]c2c1/C(=N/O)CC(c1ccccc1)C2 (stereo not drawn)	none (no result: Statin myotox sup, CFTR F508del cor, ERp5 block, DENV2 CPE rescue)
COc1cc(CN2CC3(CCN(C(=O)CN4CCOCC4)CC3)c3c(n(C)c4cc(OC)ccc34)[C@@H]2CO)cc(OC)c1	none (no result: Statin myotox sup, Cneo AK release, PDI inh)
COc1cc(OC)cc(C(=O)NNC(=O)CCC(=O)c2cc(C)sc2C)c1	DENV2 CPE rescue 73
Cc1nnc(N2C(=O)C(O)=C(C(=O)c3ccco3)C2c2ccc(C(C)(C)C)cc2)s1 (stereo not drawn)	Statin myotox sup 117 (no result: CFTR F508del cor, ERp5 block, DENV2 CPE rescue)
Cc1ccc(-c2cc(N)n(-c3ccc(C)cc3)n2)cc1	Statin myotox sup 112 (no result: CFTR F508del cor, ERp5 block, DENV2 CPE rescue)
COc1cccc(C#Cc2ccc3c(c2)O[C@@H](CN(C)C(=O)c2ccccn2)[C@H](C)CN([C@@H](C)CO)S3(=O)=O)c1	CFTR F508del cor 9.8 (no result: PDI inh)
O=C(NC1CCC1)[C@H]1[C@H](CO)[C@H]2Cn3c(cccc3=O)[C@@H]1N2CC1CCCC1	DENV2 CPE rescue 36 (no result: Statin myotox sup, Cneo AK release, PDI inh)
CN1C(=O)c2cc(NC(=O)c3cccs3)ccc2OC[C@@H]2O[C@@H](CC(=O)O)CC[C@H]21	none (no result: PDI inh)
CCN(CC(=O)NCc1cccs1)C(=O)/C=C/c1ccc(OC)cc1OC	DENV2 CPE rescue 30.4
Cn1cc(C(=O)Nc2ccc(F)c(F)c2)cn1	Statin myotox sup 89.7 (no result: CFTR F508del cor, ERp5 block, DENV2 CPE rescue)
O=C(C[C@H]1CC[C@@H]2[C@H](COC[C@@H](O)CN2C(=O)c2cccnc2)O1)NCc1ccc(-c2ccccc2)cc1	DENV2 CPE rescue 23 (no result: PDI inh)
C[C@@H]1CN([C@H](C)CO)C(=O)c2cc(NC(=O)Nc3cccc4ccccc34)ccc2O[C@H]1CN(C)Cc1ccncc1	DENV2 CPE rescue inconclusive (no result: PDI inh)
O=C(N[C@@H]1C=C[C@H](CC(=O)N2CCc3ccccc3C2)O[C@H]1CO)C1CCOCC1	none (no result: Statin myotox sup, Cneo AK release, PDI inh)
Cc1cc(C)c2nc(SC(C)C(=O)NCC(=O)Nc3ccc(F)c(F)c3F)cc(C)c2c1 (stereo not drawn)	DENV2 CPE rescue 28 (no result: Statin myotox sup, Cneo AK release)
COc1ccc(NC(=O)Nc2ccc3c(c2)CC(=O)N([C@@H](C)CO)C[C@@H](C)[C@H](CN(C)S(C)(=O)=O)O3)cc1	DENV2 CPE rescue 30.4 (no result: Statin myotox sup, Cneo AK release, PDI inh)
CN1C(=O)c2cc(NC(=O)C3CCCC3)ccc2OC[C@@H]2O[C@H](CC(=O)O)CC[C@@H]21	none (no result: PDI inh)
CC(=O)c1ccc(OCCCC(=O)Nc2cc(Cl)ccc2-n2cncn2)cc1	DENV2 CPE rescue 56
COc1ccc([C@H]2CC(=O)C=C(c3c(OC)cccc3OC)C2)cc1	CFTR F508del cor 11.3
COCC#Cc1cnc2c(c1)C(=O)N([C@@H](C)CO)C[C@@H](C)[C@H](CN(C)C(=O)C1CC1)O2	none (no result: PDI inh)
O=C1c2ccccc2/C(=C\c2ccc(Br)s2)N1c1ccccc1	none
Cc1ccc(S(=O)(=O)Nc2ccc3c(c2)CC(=O)N([C@H](C)CO)C[C@@H](C)[C@@H](CN(C)Cc2ccc(Oc4ccccc4)cc2)O3)cc1	DENV2 CPE rescue 38 (no result: PDI inh)
COc1cccc(C(=O)N(C)c2nnc(-c3ccncc3)s2)c1	Statin myotox sup 82 (no result: CFTR F508del cor, Cneo AK release, ERp5 block, DENV2 CPE rescue)
CC(C)C[C@@H]1CN(CCCC[C@H]2CNC(=O)C(=O)N2CCC2CCCCC2)C(=O)C(=O)N1Cc1ccccc1	DENV2 CPE rescue 24 (no result: Statin myotox sup, Cneo AK release, PDI inh)

Screens from PubChem BioAssay.
